In paper PMC7893122 (Acta Pharmaceutica Sinica. B, 2020):

Assays:
BRD4 (BD1) = BRD4 (BD1) (Homo sapiens, UniProt O60885); assay: Homogeneous time-resolved fluorescence binding assay, BRD4; details: IC50 BRD4 (BD1), mean ± SD from three separate experiments
[1] = test system: HH signaling pathway (GLI-responsive firefly luciferase reporter); assay: Dual luciferase reporter assay; type: cell-based; details: read-out: IC50 GLI-luc reporter
hERG channel = hERG channel (Homo sapiens, UniProt Q12809); assay: hERG inhibition; type: cell-based
Sequence of hERG channel (Q12809 whole entry): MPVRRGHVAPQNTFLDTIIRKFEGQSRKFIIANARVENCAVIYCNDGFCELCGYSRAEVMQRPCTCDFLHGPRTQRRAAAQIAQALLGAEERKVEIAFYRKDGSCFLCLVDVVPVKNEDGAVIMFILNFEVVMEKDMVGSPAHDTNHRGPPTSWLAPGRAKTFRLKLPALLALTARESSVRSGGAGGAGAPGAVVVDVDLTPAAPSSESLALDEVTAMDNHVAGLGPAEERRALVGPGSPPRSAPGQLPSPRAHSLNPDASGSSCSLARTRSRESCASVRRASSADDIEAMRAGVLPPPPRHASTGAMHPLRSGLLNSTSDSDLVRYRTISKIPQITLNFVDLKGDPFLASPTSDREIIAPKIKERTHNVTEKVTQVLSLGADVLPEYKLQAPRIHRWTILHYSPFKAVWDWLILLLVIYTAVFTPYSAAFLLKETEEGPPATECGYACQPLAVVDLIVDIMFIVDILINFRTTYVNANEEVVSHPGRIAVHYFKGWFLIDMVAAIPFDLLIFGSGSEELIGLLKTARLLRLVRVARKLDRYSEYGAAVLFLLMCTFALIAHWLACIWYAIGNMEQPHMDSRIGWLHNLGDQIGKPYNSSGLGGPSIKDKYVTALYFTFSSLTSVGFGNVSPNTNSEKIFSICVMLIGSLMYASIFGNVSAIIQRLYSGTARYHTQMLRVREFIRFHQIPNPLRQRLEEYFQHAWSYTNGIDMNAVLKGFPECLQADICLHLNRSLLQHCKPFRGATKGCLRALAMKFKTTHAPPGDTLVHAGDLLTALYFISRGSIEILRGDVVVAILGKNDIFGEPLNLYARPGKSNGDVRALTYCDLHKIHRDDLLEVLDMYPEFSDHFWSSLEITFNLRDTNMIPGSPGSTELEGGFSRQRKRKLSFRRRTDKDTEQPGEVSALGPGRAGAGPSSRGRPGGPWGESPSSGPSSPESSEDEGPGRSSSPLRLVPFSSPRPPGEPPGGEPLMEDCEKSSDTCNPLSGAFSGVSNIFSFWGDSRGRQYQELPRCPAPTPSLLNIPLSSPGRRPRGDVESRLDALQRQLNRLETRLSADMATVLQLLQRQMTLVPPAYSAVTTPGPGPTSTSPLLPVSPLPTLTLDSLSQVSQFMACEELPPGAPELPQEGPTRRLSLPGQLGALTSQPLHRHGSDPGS

[2] = Pharmacokinetics in Sprague–Dawley rats; type: in vivo; details: rat
H3132 = assay: Cell growth inhibition; type: cell-based; details: 72 h
Summary of the method: (§1)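 Cells seeded in 96-well plates and incubated overnight. DMSO stocks of test compound were thawed at room temperature, diluted with saline to working concentrations, and added for 72 h. Growth read by CCK-8 assay, giving IC50/GI50.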

N87 = assay: Cell growth inhibition; type: cell-based; details: 72 h
Summary of the method: as §1

HT1080 = assay: Cell growth inhibition; type: cell-based; details: Homo sapiens, HT-1080, 72 h
Summary of the method: as §1

Colo680N = assay: Cell growth inhibition; type: cell-based; details: Homo sapiens, COLO-680N, 72 h
Summary of the method: as §1

HSC-2 = assay: Cell growth inhibition; type: cell-based; details: Homo sapiens, HSC-2, 72 h
Summary of the method: as §1

KYSE450 = assay: Cell growth inhibition; type: cell-based; details: Homo sapiens, KYSE-450, 72 h
Summary of the method: as §1

TOV-21G = assay: Cell growth inhibition; type: cell-based; details: Homo sapiens, TOV21G, 72 h
Summary of the method: as §1

CAL27 = assay: Cell growth inhibition; type: cell-based; details: Homo sapiens, CAL-27, 72 h
Summary of the method: as §1

SKM-1 = assay: Cell growth inhibition; type: cell-based; details: Homo sapiens, SKM-1, 72 h
Summary of the method: as §1

H1975 = assay: Cell growth inhibition; type: cell-based; details: Homo sapiens, NCI-H1975, 72 h
Summary of the method: as §1

DOHH-2 = assay: Cell growth inhibition; type: cell-based; details: Homo sapiens, DOHH-2, 72 h
Summary of the method: as §1

CHL normal cell line = assay: Cell growth inhibition; type: cell-based; details: 72 h
Summary of the method: as §1

GLI1 = assay: GLI-luciferase activity in light2 cells after transfection with GLI1; type: cell-based; details: read-out: IC50, GLI-luciferase activity provoked by forced expression of GLI1
Summary of the method: (§2)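 Light2 cells (NIH-3T3 stably carrying GLI-responsive firefly luciferase and renilla expression vector) lipofected with FLAG-GLI1 or MYC-GLI2-FL. Test compound added 24 h post-transfection, then 36 h exposure. Dual-luciferase read-out, firefly normalised to TK-renilla.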

GLI2 = assay: GLI-luciferase activity in light2 cells after transfection with GLI2; type: cell-based; details: read-out: IC50, GLI-luciferase activity provoked by forced expression of GLI2
Summary of the method: as §2

SMO^WT = assay: GLI-luciferase activity in light2 cells with ectopic SMO^WT; type: cell-based; details: read-out: IC50, GLI-luciferase activity induced by SMO^WT
Summary of the method: (§3)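 NIH-3T3-derived light2 reporter cells (stable GLI-responsive firefly luciferase plus renilla vector) with forced SMO expression, exposed to test compound for 36 h. Dual-luciferase kit read-out; firefly signal normalised to TK-renilla.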

SMO^D473H = assay: GLI-luciferase activity in light2 cells with ectopic SMO^D473H; type: cell-based; details: read-out: IC50, GLI-luciferase activity induced by SMO^D473H
Summary of the method: as §3

SMO^W535L = assay: GLI-luciferase activity in light2 cells with ectopic SMO^W535L; type: cell-based; details: read-out: IC50, GLI-luciferase activity induced by SMO^W535L
Summary of the method: as §3

endogenous GLI2 = assay: Western blot of endogenous GLI2 in light2 cells; type: cell-based; details: 25 at 10 and 100 nmol/L, GDC-0449 100 nmol/L
Summary of the method: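 Light2 cells treated with test compound, lysed in LDS sample buffer, and run on SDS-PAGE. Immunoblotting used anti-GLI2 (1:1000), with GAPDH (1:5000) as reference.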

GLI2-MYC = assay: Western blot of exogenous GLI2-MYC in transfected light2 cells; type: cell-based; details: light2 cells transfected with GLI2-MYC
Summary of the method: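 Light2 cells lipofected with FLAG-GLI1 or MYC-GLI2-FL; test compound added 24 h after transfection. Lysis in LDS sample buffer, then SDS-PAGE. Immunoblots probed with tag or GLI2 antibodies (1:1000), with GAPDH (1:5000) as reference.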

[3] = test system: SMOA1 MB allografts (SMO^W539L); assay: SMOA1 MB allograft model; type: in vivo, nude mice; details: bid
Summary of the method: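 Primary SMOA1 MB allografts from ND2:SMOA1 transgenic mice grafted subcutaneously into nude mice. Dosing started at 100–150 mm3 tumour size: test compound p.o. twice daily, vehicle 0.5% CMC-Na, n ≥ 3 per group. Caliper measurement every 3 days; volume = 0.5 × length × width². Body weight tracked; group means ± SEM.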

SMO wild MB = details: 20 mg/kg p.o., bid; cited from earlier work
[4] = Sprague-Dawley, plasma, iv, 1 mg/kg
[5] = Sprague-Dawley, plasma, po, 3 mg/kg

## Cn1cc(-c2cc(N3CCCCS3(=O)=O)ccc2Oc2ccc(F)cc2F)c2c(F)c[nH]c2c1=O [Compound 25]
BRD4 (BD1)
  IC50: 1.51 ± 0.43 nM
[1]
  IC50: 0.48 ± 0.08 nM
hERG channel
  IC50: 27300 nM
[2]; [4]
  AUC(0-inf): 614 ng·h/mL
  AUC(0-t): 614 ng·h/mL
  MRT inf: 46.2 min
  clearance: 27.2 mL/min/kg
  half-life: 32.4 min
[2]; [5]
  AUC(0-inf): 406 ng·h/mL
  AUC(0-t): 406 ng·h/mL
  Cmax: 503 ng/mL
  MRT inf: 57 min
  Tmax: 15 min
  half-life: 57.6 min
[2]; i.v. 1 mg/kg
  Vss_obs: 1.258 L/kg
H3132
  GI50: 140 nM
N87
  GI50: 130 nM
HT1080
  GI50: 1000 nM
Colo680N
  GI50: 2300 nM
HSC-2
  GI50: 770 nM
KYSE450
  GI50: 1600 nM
TOV-21G
  GI50: 23 nM
CAL27
  GI50: 110 nM
SKM-1
  GI50: 19 nM
H1975
  GI50: 34 nM
DOHH-2
  GI50: 6.6 nM
CHL normal cell line
  GI50: > 10000 nM
GLI1
  IC50: 0.97 nM
GLI2
  IC50: 2.2 nM
SMO^WT
  IC50: 1.16 nM
SMO^D473H
  IC50: 1.44 nM
SMO^W535L
  IC50: 1.13 nM
Endogenous GLI2
  Effect on abundance of endogenous GLI2 proteins: dramatically reduced
GLI2-MYC
  Effect on expression of exogenous GLI2-MYC: failed to inhibit
[3]; 5 mg/kg p.o.
  Tolerability: well tolerant
[3]; 5 mg/kg p.o., Fig. 6A
  tumor growth inhibition (TGI): 83.3%
[3]; 10 mg/kg p.o.
  Tolerability: well tolerant
[3]; 10 mg/kg p.o., Fig. 5A
  tumor growth inhibition (TGI): 88.2%
[3]; 10 mg/kg p.o., Fig. 5B
  Body weight change: No obvious body weight loss
[3]; 10 mg/kg p.o., Fig. 6A
  tumor growth inhibition (TGI): 87.6%

## CS(=O)(=O)c1ccc(C(=O)Nc2ccc(Cl)c(-c3ccccn3)c2)c(Cl)c1 [GDC-0449, reference compound]
Endogenous GLI2
  Effect on abundance of endogenous GLI2 proteins: no effect
[3]; 20 mg/kg p.o., Fig. 5A
  Effect on tumor growth: failed to affect the tumor growth
SMO wild MB
  Tumor growth inhibition in SMO wild MB mice: complete tumor growth inhibition
